# Test results as given in ChEMBL document CHEMBL4765347, “Radiomodulatory effect of a non-electrophilic NQO1 inducer identified in a screen of new 6, 8-diiodoquinazolin-4(3H)-ones carrying a sulfonamide moiety” (Eur J Med Chem, 2020).
# Activity calls are given as the source filed them. The rule behind the calls is not given here.
# How the values were obtained:
# Nrf2 (Mus musculus) [1] = assay: Activation of Nrf2 in mouse Hepa1c1c7 cells assessed as increase in NQO1 activity at 5 uM using menadione as substrate incubated for 20 mins followed by substrate addition and measured after 30 mins by spectrophotometry relative to control; conditions: filed as activator, time 50.0 min
# [2] = Toxicity in non-irradiated Swiss albino mouse assessed as increase in NQO1 level at 50 mg/kg, ip administered for 5 days by ELISA; format: organism-based; conditions: in vivo, 120 h, time 5 day
# Method in brief: (§1)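 Non-irradiated mice were dosed 50 mg/kg/day i.p. (vehicle 10% DMSO) for 5 days and compared with vehicle controls. On day 3, five mice per group were anesthetized with urethane. Liver homogenates (ice-cold 0.1 M PBS pH 7.4, stored −80 °C) were assayed for Nrf2 and NQO1 by ELISA, for MDA as lipid peroxide marker, and for ROS. Data are mean ± S.E., n = 5, ANOVA with Bonferroni.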
# [3] = Toxicity in ip dosed Swiss albino mouse; format: organism-based; conditions: in vivo
# Nrf2 (Mus musculus) [4] = assay: Activation of Nrf2 in mouse Hepa1c1c7 cells assessed as increase in NQO1 activity at 20 uM using menadione as substrate incubated for 20 mins followed by substrate addition and measured after 30 mins by spectrophotometry relative to control; conditions: filed as activator, time 50.0 min
# Nrf2 (Mus musculus) [5] = assay: Activation of Nrf2 in mouse Hepa1c1c7 cells assessed as increase in NQO1 activity at 0.625 uM using menadione as substrate incubated for 20 mins followed by substrate addition and measured after 30 mins by spectrophotometry relative to control; conditions: filed as activator, time 50.0 min
# Mus musculus [6] = assay: Effect on hematopoiesis in gamma-irradiated Swiss albino mouse assessed as increase in radiation-reduced HGB count at 50 mg/kg, ip administered for 5 days and irradiated with gamma radiation after 1 hr of compound administration by automated micro-analyzer; format: functional, organism-based; conditions: time 5.0 day
# Method in brief: (§2)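 Dosing was i.p. 50 mg/kg/day in 10% DMSO for 5 days, followed 1 h after the final injection by 7 Gy whole-body 137Cs gamma irradiation. Complete blood count with platelets (RBC, HGB, PLT, WBC) was done on an automated analyzer 3 days after irradiation. Data are mean ± S.E.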
# [7] = Toxicity in Swiss albino mouse assessed as effect on body weight at 50 mg/kg, ip administered for 5 days and observed for 30 days; format: organism-based; conditions: in vivo, 720 h, time 30 day
# Method in brief: (§3)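 Albino mice received the compound at 50 mg/kg/day i.p. daily for 5 days, with 10% DMSO i.p. daily as vehicle control; 80 mice were randomised into four groups. Body weight was recorded weekly and survival was checked daily over 30 days. Mice were housed at 25 ± 5 °C, 60 ± 5% humidity and 12 h light/dark, with food and water ad libitum.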
# Nrf2 (Mus musculus) [8] = assay: Activation of Nrf2 in mouse Hepa1c1c7 cells assessed as increase in NQO1 activity at 10 uM using menadione as substrate incubated for 20 mins followed by substrate addition and measured after 30 mins by spectrophotometry relative to control; conditions: filed as activator, time 50.0 min
# [9] = Toxicity in Swiss albino mouse assessed as effect on liver weight at 50 mg/kg, ip administered for 5 days and observed for 5 days; format: organism-based; conditions: in vivo, 120 h, time 5 day
# Nrf2 (Mus musculus) [10] = assay: Activation of Nrf2 in mouse Hepa1c1c7 cells assessed as increase in NQO1 activity at 2.5 uM using menadione as substrate incubated for 20 mins followed by substrate addition and measured after 30 mins by spectrophotometry relative to control; conditions: filed as activator, time 50.0 min
# Nrf2 (Mus musculus) [11] = assay: Activation of Nrf2 in mouse Hepa1c1c7 cells assessed as increase in NQO1 activity using menadione as substrate incubated for 20 mins followed by substrate addition and measured after 30 mins by spectrophotometry; conditions: filed as activator, time 50.0 min
# Mus musculus [12] = assay: Antioxidant activity against radiation-induced Swiss albino mouse assessed as decrease in MDA level in liver at 50 mg/kg, ip administered for 5 days and irradiated with gamma radiation after 1 hr of compound administration by ELISA relative to control; format: functional; design: scale not given: the % may be the effect or the level left; conditions: time 5 day
# Method in brief: (§4)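 Mice received 50 mg/kg/day i.p. in 10% DMSO for 5 days, plus whole-body 7 Gy 137Cs gamma (0.655 rad/s) 1 h after the last dose. On day 3, five mice per group were anesthetized with urethane. Livers were homogenized in ice-cold 0.1 M PBS pH 7.4. Nrf2 and NQO1 were measured by ELISA, lipid peroxidation as MDA, plus ROS generation. Data are mean ± S.E., one-way ANOVA with Bonferroni.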
# [13] = Toxicity in non-irradiated Swiss albino mouse assessed as increase in ROS level at 50 mg/kg, ip administered for 5 days by ELISA; format: organism-based; conditions: in vivo, 120 h, time 5 day
# Method in brief: as §1
# Mus musculus [14] = assay: Effect on hematopoiesis in gamma-irradiated Swiss albino mouse assessed as increase in radiation-reduced PLT count at 50 mg/kg, ip administered for 5 days and irradiated with gamma radiation after 1 hr of compound administration by automated micro-analyzer; format: functional, organism-based; conditions: time 5.0 day
# Method in brief: as §2
# [15] = Toxicity in non-irradiated Swiss albino mouse assessed as effect on MDA level at 50 mg/kg, ip administered for 5 days by ELISA; format: organism-based; conditions: in vivo, 120 h, time 5 day
# Method in brief: as §1
# [16] = molecular target: Nuclear factor erythroid 2-related factor 2 (Mus musculus) (UniProt Q60795); assay: Activation of Nrf2 in mouse Hepa1c1c7 cells assessed as increase in NQO1 activity at 40 uM using menadione as substrate incubated for 20 mins followed by substrate addition and measured after 30 mins by spectrophotometry relative to control; conditions: filed as activator, time 50.0 min
# Mus musculus [17] = assay: Antioxidant activity against radiation-induced Swiss albino mouse assessed as decrease in NQO1 level in liver at 50 mg/kg, ip administered for 5 days and irradiated with gamma radiation after 1 hr of compound administration by ELISA relative to control; format: functional; design: scale not given: the % may be the effect or the level left; conditions: time 5 day
# Method in brief: as §4
# Mus musculus [18] = assay: Antioxidant activity against radiation-induced Swiss albino mouse assessed as increase in Nrf2 level in liver at 50 mg/kg, ip administered for 5 days and irradiated with gamma radiation after 1 hr of compound administration by ELISA relative to control; format: functional; conditions: time 5 day
# Method in brief: as §4
# [19] = Toxicity in non-irradiated Swiss albino mouse assessed as decrease in Nrf2 level at 50 mg/kg, ip administered for 5 days by ELISA; format: organism-based; conditions: in vivo, 120 h, time 5 day
# Method in brief: as §1
# [20] = Toxicity in Swiss albino mouse assessed as survival rate at 50 mg/kg, ip administered for 5 days and observed for 30 days; format: organism-based; conditions: in vivo, 720 h, time 30 day
# Method in brief: as §3
# Nrf2 (Mus musculus) [21] = assay: Activation of Nrf2 in mouse Hepa1c1c7 cells assessed as increase in NQO1 activity at 0.313 uM using menadione as substrate incubated for 20 mins followed by substrate addition and measured after 30 mins by spectrophotometry relative to control; conditions: filed as activator, time 50.0 min
# Nrf2 (Mus musculus) [22] = assay: Activation of Nrf2 in mouse Hepa1c1c7 cells assessed as increase in NQO1 activity at 1.25 uM using menadione as substrate incubated for 20 mins followed by substrate addition and measured after 30 mins by spectrophotometry relative to control; conditions: filed as activator, time 50.0 min
# Mus musculus [23] = assay: Antioxidant activity against radiation-induced Swiss albino mouse assessed as decrease in ROS level in liver at 50 mg/kg, ip administered for 5 days and irradiated with gamma radiation after 1 hr of compound administration by ELISA relative to control; format: functional; design: scale not given: the % may be the effect or the level left; conditions: time 5 day
# Method in brief: as §4
# Mus musculus [24] = assay: Effect on hematopoiesis in gamma-irradiated Swiss albino mouse assessed as increase in radiation-reduced RBC count at 50 mg/kg, ip administered for 5 days and irradiated with gamma radiation after 1 hr of compound administration by automated micro-analyzer; format: functional, organism-based; conditions: time 5.0 day
# Method in brief: as §2
# Chain of Nuclear factor erythroid 2-related factor 2 (Mus musculus) (Q60795 whole entry, looked up): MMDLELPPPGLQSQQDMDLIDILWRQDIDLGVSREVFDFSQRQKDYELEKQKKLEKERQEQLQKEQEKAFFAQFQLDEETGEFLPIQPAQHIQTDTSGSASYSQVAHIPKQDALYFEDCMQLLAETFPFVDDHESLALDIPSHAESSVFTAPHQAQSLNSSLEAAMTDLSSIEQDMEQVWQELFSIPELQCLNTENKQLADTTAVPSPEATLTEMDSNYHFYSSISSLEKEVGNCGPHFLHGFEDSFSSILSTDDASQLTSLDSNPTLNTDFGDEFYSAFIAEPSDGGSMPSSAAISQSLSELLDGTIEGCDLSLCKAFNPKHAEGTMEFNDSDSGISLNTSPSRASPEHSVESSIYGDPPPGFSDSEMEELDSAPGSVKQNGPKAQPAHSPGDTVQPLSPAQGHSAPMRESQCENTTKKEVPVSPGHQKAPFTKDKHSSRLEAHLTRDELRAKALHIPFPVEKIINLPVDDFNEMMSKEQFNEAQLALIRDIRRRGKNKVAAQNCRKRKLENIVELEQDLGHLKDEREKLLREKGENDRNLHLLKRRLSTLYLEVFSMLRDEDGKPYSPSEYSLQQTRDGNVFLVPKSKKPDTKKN
compound,measurement,setting,value
COc1cc(NC(=O)CSc2nc3c(I)cc(I)cc3c(=O)n2-c2ccc(S(N)(=O)=O)cc2)cc(OC)c1OC,T/C,Nrf2 (Mus musculus) [1],1.24
same,Activity,[2],Non-Toxic
same,LD50,[3],500 mg/kg
same,T/C,Nrf2 (Mus musculus) [4],1.98
same,T/C,Nrf2 (Mus musculus) [5],1.08
same,Activity,Mus musculus [6],Active
same,Activity,[7],Non-Toxic
same,T/C,Nrf2 (Mus musculus) [8],1.43
same,Activity,[9],Non-Toxic
same,T/C,Nrf2 (Mus musculus) [10],1.16
same,Activity,Nrf2 (Mus musculus) [11],Dose-dependent effect
same,CD,Nrf2 (Mus musculus) [11],20 µM
same,Activity,Mus musculus [12],28%
same,Activity,[13],Non-Toxic
same,Activity,Mus musculus [14],Active
same,Activity,[15],Non-Toxic
same,T/C,[16],2.42
same,Activity,Mus musculus [17],30%
same,Activity,Mus musculus [18],19%
same,Activity,[19],Non-Toxic
same,Activity,[20],Non-Toxic
same,T/C,Nrf2 (Mus musculus) [21],1.02
same,T/C,Nrf2 (Mus musculus) [22],1.1
same,Activity,Mus musculus [23],23%
same,Activity,Mus musculus [24],Active
